The target of experiment [1] is T1, Cytosolic phospholipase A2 (Homo sapiens) (UniProt P47712).
T1 sequence (whole entry): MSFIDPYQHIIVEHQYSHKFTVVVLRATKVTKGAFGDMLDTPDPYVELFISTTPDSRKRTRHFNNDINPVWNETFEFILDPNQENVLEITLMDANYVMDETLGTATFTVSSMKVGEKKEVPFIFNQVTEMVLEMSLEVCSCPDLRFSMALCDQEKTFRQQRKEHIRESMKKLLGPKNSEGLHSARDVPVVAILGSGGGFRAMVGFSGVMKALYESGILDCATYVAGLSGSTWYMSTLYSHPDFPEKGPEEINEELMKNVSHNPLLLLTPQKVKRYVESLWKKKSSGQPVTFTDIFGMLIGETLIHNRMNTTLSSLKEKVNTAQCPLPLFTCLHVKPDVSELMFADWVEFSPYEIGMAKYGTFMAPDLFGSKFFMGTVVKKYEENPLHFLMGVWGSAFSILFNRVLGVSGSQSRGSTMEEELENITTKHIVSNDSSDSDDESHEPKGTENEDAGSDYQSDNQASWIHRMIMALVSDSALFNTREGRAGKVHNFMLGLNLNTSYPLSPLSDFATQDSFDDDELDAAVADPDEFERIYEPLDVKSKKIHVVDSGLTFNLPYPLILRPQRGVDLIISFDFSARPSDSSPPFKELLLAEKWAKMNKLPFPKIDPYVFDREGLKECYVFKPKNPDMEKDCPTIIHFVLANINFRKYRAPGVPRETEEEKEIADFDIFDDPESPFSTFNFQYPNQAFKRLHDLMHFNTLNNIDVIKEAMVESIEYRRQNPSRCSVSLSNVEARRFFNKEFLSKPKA
Kind of experiment: Inhibition of group 4A cPLA2. Put shortly: (§1)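 Native human GIVA cPLA2 (10 ng) was assayed in 100 mM HEPES pH 7.5 with 80 µM CaCl2, 0.1 mg/mL fatty-acid-free BSA and 2 mM DTT. Substrate was 97 µM 1-palmitoyl-2-[14C]-arachidonoyl PC with 3 µM PIP2 and 400 µM Triton X-100 micelles, plus 1% DMSO. Runs were 30 min at 40 °C, read by modified Dole assay. Potency is XI(50) in surface mole fraction; highest dose 0.091 mole fraction.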

Experiment [2] deals with T2, 85/88 kDa calcium-independent phospholipase A2 (Homo sapiens) (UniProt O60733).
T2 sequence (whole entry): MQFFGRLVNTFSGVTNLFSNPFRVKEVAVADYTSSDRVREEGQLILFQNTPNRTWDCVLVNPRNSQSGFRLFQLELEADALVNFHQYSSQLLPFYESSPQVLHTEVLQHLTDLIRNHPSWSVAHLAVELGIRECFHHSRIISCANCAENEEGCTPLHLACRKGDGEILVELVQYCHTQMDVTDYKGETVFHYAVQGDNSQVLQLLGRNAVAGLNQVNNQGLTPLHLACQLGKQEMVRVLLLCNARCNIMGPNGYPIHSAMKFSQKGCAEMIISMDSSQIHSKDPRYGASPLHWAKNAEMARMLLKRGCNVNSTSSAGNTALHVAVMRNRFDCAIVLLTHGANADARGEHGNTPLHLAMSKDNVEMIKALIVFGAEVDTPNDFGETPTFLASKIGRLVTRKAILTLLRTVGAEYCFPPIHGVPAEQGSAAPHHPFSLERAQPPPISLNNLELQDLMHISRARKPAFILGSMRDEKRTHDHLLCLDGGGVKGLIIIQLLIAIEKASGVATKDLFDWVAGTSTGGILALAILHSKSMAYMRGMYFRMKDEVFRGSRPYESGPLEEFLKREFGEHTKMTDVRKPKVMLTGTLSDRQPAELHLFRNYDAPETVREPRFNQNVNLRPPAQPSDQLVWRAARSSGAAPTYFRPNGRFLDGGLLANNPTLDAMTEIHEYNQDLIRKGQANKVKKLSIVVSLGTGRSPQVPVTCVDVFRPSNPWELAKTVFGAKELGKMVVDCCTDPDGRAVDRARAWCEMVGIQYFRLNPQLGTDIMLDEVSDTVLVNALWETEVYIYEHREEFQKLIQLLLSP
Kind of experiment: Inhibition of group 6A iPLA2 at 0.091 mole fraction. An outline of the steps:
(§2)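 Recombinant human GVIA-2 iPLA2 (His-tagged) was expressed in Sf9 cells by baculovirus and purified on Ni-NTA. Enzyme (190 ng) acted on mixed micelles of 100 µM DPPC with [14C]-palmitoyl PC tracer and 400 µM Triton X-100, in HEPES pH 7.5 with EDTA, DTT and ATP and 1% DMSO. Runs were 30 min at 40 °C, read by modified Dole assay. XI(50) (mole fraction) came from a logarithmic or linear fit; highest dose 0.091 mole fraction.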

Experiment [3] has as its target T2, 85/88 kDa calcium-independent phospholipase A2 (Homo sapiens). In words: Inhibition of group 6A iPLA2 at 0.02 mole fraction.
The target in experiment [4] is T1, Cytosolic phospholipase A2 (Homo sapiens). Kind of experiment: Inhibition of group 4A cPLA2 at 0.01 mole fraction.
The target is the same in experiment [5]. In words: Inhibition of group 4A cPLA2 at 0.091 mole fraction. An outline of the steps:
as §1

Experiment [6] concerns RAW264.7. In words: Inhibition of LPS-stimulated prostaglandin PGE2 production in mouse RAW 264.7 macrophage-like cell line. It counts as functional. An outline of the steps: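 RAW 264.7 cells in DMEM/10% FCS were plated at 5×10^5 per well, allowed to adhere 24 h, then held serum-free 18 h. Inhibitors, in DMSO (<0.5% v/v) diluted into serum-free medium, were added 30 min before 100 ng/mL E. coli 0111:B4 LPS for 24 h. Medium PGE2 was quantified by LC-MS (negative ESI, MRM) against a deuterated PGE2 internal standard.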

Experiment [7] concerns the target T2, 85/88 kDa calcium-independent phospholipase A2 (Homo sapiens). In words: Inhibition of group 6A iPLA2. Put shortly: as §2

Calls of active or inactive are those of the source. No cut-off for these calls is given here.

This note sets out measurements from ChEMBL document CHEMBL1147679, “Differential inhibition of group IVA and group VIA phospholipases A2 by 2-oxoamides” (2006).

As usually defined, the inhibition is the change of the read-out against control, counted positive when it falls. The compound `CCCCCCCCCCCCCCC(=O)C(=O)NCCCC(=O)O` yielded an XI50 (mole fraction) in experiment [1] of 0.017. In experiment [2], the inhibition is 0%.
With `CCCCCCCCCCCCCCCCNC(=O)C(=O)CC`, the inhibition in experiment [3] was 25%; in experiment [4], 0%.
As to `O=C(O)CCCNC(=O)C(=O)CCCc1ccccc1`, the inhibition in experiment [5] and in experiment [2] was 0% throughout.
A word on the Inhibition: it is the change of the read-out against control, counted positive when it falls. For the compound `CCCCCCCCCCCCCCC(=O)C(=O)N[C@@H](/C=C/C(=O)OC)CCCC`, the XI50 (mole fraction) in experiment [1] stood at 0.018; in experiment [7], 0.032. In experiment [6], this compound showed an Inhibition of 40%.
Take `COC(=O)CCCNC(=O)C(=O)CCCCc1ccccc1`: the inhibition in experiment [5] and in experiment [2] was 0% in each case.
Turning to `NC(=O)C(=O)CCCCc1ccccc1`, the inhibition in experiment [5] and in experiment [2] was 0% each time.
For `COC(=O)CCCNC(=O)C(=O)CCCc1ccccc1`, the inhibition in experiment [5] and in experiment [2] was 0% each time.
Take `CCCCCCCC/C=C\CCCCCCCC(=O)C(=O)NCCCC(=O)OC`: the XI50 (mole fraction) in experiment [1] was determined as 0.012; in experiment [7] it was 0.067. Moreover, the Inhibition in experiment [6] stood at 40%.
As for `CCCCCCCCCCCCCC(=O)C(N)=O`, the inhibition in experiment [3] and in experiment [4] was 0% throughout.
For the compound `CCCCCCCC/C=C\CCCCCCCC(=O)C(=O)NCCCC(=O)O`, the XI50 (mole fraction) in experiment [1] is 0.011. The inhibition in experiment [2] was 0%.
Consider `CCCCCCCCCCCCCCC(=O)C(=O)NCCCC(=O)OC`, for which the inhibition in experiment [5] was 0%; in experiment [2], 25%. Moreover, the inhibition result in experiment [6] was “inactive”.
As to `CCCCCCCCCCCCCCC(=O)C(=O)N[C@H](/C=C/C(=O)O)CCCC`, the XI50 (mole fraction) in experiment [1] stood at 0.003. Further, the inhibition in experiment [2] was 0%.
As to `O=C(O)CCCNC(=O)C(=O)CCCCc1ccccc1`, the inhibition in experiment [5] and in experiment [2] was 0% in each case.
Regarding `CCCCCCCCCCCCCCC(=O)C(=O)NCCCCCC`, the results for the inhibition in experiment [3] and in experiment [4] were 25% and 0%, respectively.
